What was measured:
[1] = target: T1, Neutrophil elastase (Homo sapiens) (UniProt P08246); assay: Inactivation of human leukocyte (neutrophil) elastase (HLE)(HNE) as rate constant; format: functional
T1 sequence (whole entry): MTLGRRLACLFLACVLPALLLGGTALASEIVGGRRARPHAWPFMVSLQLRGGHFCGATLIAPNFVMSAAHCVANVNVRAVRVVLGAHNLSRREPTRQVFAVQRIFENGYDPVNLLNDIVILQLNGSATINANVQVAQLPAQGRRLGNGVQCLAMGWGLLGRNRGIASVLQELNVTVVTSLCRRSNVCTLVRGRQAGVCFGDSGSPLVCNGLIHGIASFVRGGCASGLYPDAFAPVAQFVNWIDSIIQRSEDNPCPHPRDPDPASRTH
How it was run: (§1)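 HNE (0.1–2.0 μM) in 0.1 M Hepes, 0.5 M NaCl, pH 7.5, 25 °C, was incubated with inhibitor added from Me2SO (final 8–12% v/v). Timed aliquots were diluted 40–200-fold into MeO-Suc-Ala-Ala-Pro-Val-NA (0.1–0.125 mM), and residual activity was read at 410 nm. kobs came from ln(vt/v0) vs time and is reported as kobs/[I]. Very fast cases are lower limits.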

[2] = target: Pancreatic elastase (Sus scrofa) (UniProt P08419+P00772); assay: Inactivation of porcine pancreatic elastase (PPE) expressed as rate constant.; format: functional
How it was run: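 PPE (0.1–2.0 μM) was incubated with inhibitor in 0.1 M Hepes, 0.5 M NaCl, pH 7.5, at 25 °C; inhibitor was added in Me2SO to a final 8–12% v/v. Aliquots taken over time were diluted 40–200-fold into Suc-Ala-Ala-Ala-NA (0.6–1.2 mM), with 4-nitroanilide release followed at 410 nm. First-order kobs came from ln(vt/v0) vs time and is given as kobs/[I].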

[3] = system: Pancreatic elastase (Sus scrofa); assay: Compound was tested for the inactivation of porcine pancreatic elastase(PPE) expressed as rate constant
[4] = target: T1, Neutrophil elastase (Homo sapiens); assay: Compound was tested for the inactivation of human leukocyte (neutrophil) elastase(HLE)(HNE) expressed as rate constant; format: functional; how it was run: as §1
[5] = target: T1, Neutrophil elastase (Homo sapiens); assay: Inactivation of human leukocyte (neutrophil) elastase(HLE)(HNE) as rate constant; how it was run: as §1

Compound: COC(=O)CCC(=O)Nc1ccc2c(Cl)c(OC)oc(=O)c2c1
- kobs/[I] (second-order inactivation rate constant) [1]: 43000 M⁻¹ s⁻¹
- second-order inactivation rate constant (kobs/[I]) [2]: 2200 M⁻¹ s⁻¹

Compound: COc1oc(=O)c2cc(NC(=O)Cc3ccccc3)ccc2c1Cl
- kobs/[I] (second-order inactivation rate constant) [1]: 37000 M⁻¹ s⁻¹
- second-order inactivation rate constant (kobs/[I]) [2]: 2000 M⁻¹ s⁻¹

Compound: COc1oc(=O)c2cc(NC(C)=O)ccc2c1Cl
- kobs/[I] (second-order inactivation rate constant) [1]: 30000 M⁻¹ s⁻¹
- second-order inactivation rate constant (kobs/[I]) [2]: 2300 M⁻¹ s⁻¹

Compound: COc1oc(=O)c2cc(NC(=O)C(c3ccccc3)c3ccccc3)ccc2c1Cl
- kobs/[I] (second-order inactivation rate constant) [1]: 52000 M⁻¹ s⁻¹
- second-order inactivation rate constant (kobs/[I]) [2]: 20 M⁻¹ s⁻¹

Compound: COc1oc(=O)c2cc(NC(=O)c3ccccc3C(=O)O)ccc2c1Cl
- kobs/[I] (second-order inactivation rate constant) [1]: 52000 M⁻¹ s⁻¹
- second-order inactivation rate constant (kobs/[I]) [2]: 2700 M⁻¹ s⁻¹

Compound: COc1oc(=O)c2cc(NC(=O)OCc3ccccc3)ccc2c1Cl
- kobs/[I] (second-order inactivation rate constant) [1]: 71000 M⁻¹ s⁻¹
- second-order inactivation rate constant (kobs/[I]) [2]: 260 M⁻¹ s⁻¹

Compound: COc1oc(=O)c2cc(NC(=O)CC(CC(=O)O)c3ccccc3)ccc2c1Cl (centres undefined)
- kobs/[I] (second-order inactivation rate constant) [1]: 66000 M⁻¹ s⁻¹
- second-order inactivation rate constant (kobs/[I]) [2]: 100 M⁻¹ s⁻¹

Compound: COC(=O)Nc1cccc(C(=O)Nc2ccc3c(Cl)c(OC)oc(=O)c3c2)c1
- kobs/[I] (second-order inactivation rate constant) [1]: 100000 M⁻¹ s⁻¹
- second-order inactivation rate constant (kobs/[I]) [2]: 2500 M⁻¹ s⁻¹

Compound: COc1oc(=O)c2cc(NC(=O)C(NS(=O)(=O)c3ccc(C)cc3)c3ccccc3)ccc2c1Cl (centres undefined)
- kobs/[I] (second-order inactivation rate constant) [1]: 84000 M⁻¹ s⁻¹
- second-order inactivation rate constant (kobs/[I]) [2]: 1500 M⁻¹ s⁻¹

Compound: COc1oc(=O)c2cc(NC(=O)CCCC(=O)O)ccc2c1Cl
- kobs/[I] (second-order inactivation rate constant) [1]: 51000 M⁻¹ s⁻¹
- second-order inactivation rate constant (kobs/[I]) [2]: 900 M⁻¹ s⁻¹

Compound: COc1oc(=O)c2cc(N=C=O)ccc2c1Cl
- [I] [3]: 8.3 µM
- k obs / 1 [4]: 9200 M⁻¹ s⁻¹
- second-order inactivation rate constant (kobs/[I]) [2]: 650 M⁻¹ s⁻¹

Compound: COc1oc(=O)c2cc(NC(=O)C(Cc3ccccc3)NS(=O)(=O)c3ccc(C)cc3)ccc2c1Cl (centres undefined)
- kobs/[I] (second-order inactivation rate constant) [1]: 200000 M⁻¹ s⁻¹
- second-order inactivation rate constant (kobs/[I]) [2]: 6500 M⁻¹ s⁻¹

Compound: CCOC(=O)Nc1ccc2c(Cl)c(OC)oc(=O)c2c1
- kobs/[I] (second-order inactivation rate constant) [1]: 47000 M⁻¹ s⁻¹
- second-order inactivation rate constant (kobs/[I]) [2]: 2000 M⁻¹ s⁻¹

Compound: COc1oc(=O)c2cc(NC(=O)OCC3c4ccccc4-c4ccccc43)ccc2c1Cl
- [I] [3]: 600 µM
- k obs / 1 [4]: 10000 M⁻¹ s⁻¹
- second-order inactivation rate constant (kobs/[I]) [2]: 20 M⁻¹ s⁻¹

Compound: COC(=O)c1ccccc1C(=O)Nc1ccc2c(Cl)c(OC)oc(=O)c2c1
- second-order inactivation rate constant (kobs/[I]) [2]: 7100 M⁻¹ s⁻¹

Compound: COc1oc(=O)c2cc(NC(=O)C(F)(F)C(F)(F)C(F)(F)F)ccc2c1Cl
- kobs/[I] (second-order inactivation rate constant) [1]: 47000 M⁻¹ s⁻¹
- second-order inactivation rate constant (kobs/[I]) [2]: 1100 M⁻¹ s⁻¹

Compound: COC(=O)CCCC(=O)Nc1ccc2c(Cl)c(OC)oc(=O)c2c1
- kobs/[I] (second-order inactivation rate constant) [1]: 54000 M⁻¹ s⁻¹
- second-order inactivation rate constant (kobs/[I]) [2]: 2800 M⁻¹ s⁻¹

Compound: COc1oc(=O)c2cc(NC(=O)C(C)NS(=O)(=O)c3ccc(C)cc3)ccc2c1Cl (centres undefined)
- kobs/[I] (second-order inactivation rate constant) [1]: 55000 M⁻¹ s⁻¹
- second-order inactivation rate constant (kobs/[I]) [2]: 2500 M⁻¹ s⁻¹

Compound: COc1oc(=O)c2cc(NC(=O)Nc3ccccc3)ccc2c1Cl
- kobs/[I] (second-order inactivation rate constant) [1]: 49000 M⁻¹ s⁻¹
- second-order inactivation rate constant (kobs/[I]) [2]: 7300 M⁻¹ s⁻¹

Compound: COc1oc(=O)c2cc(NC(=O)C(NS(=O)(=O)c3ccc(C)cc3)C(C)C)ccc2c1Cl (centres undefined)
- kobs/[I] (second-order inactivation rate constant) [1]: 36000 M⁻¹ s⁻¹
- second-order inactivation rate constant (kobs/[I]) [2]: 1300 M⁻¹ s⁻¹

Compound: COc1oc(=O)c2cc(NC(=O)CCC(=O)O)ccc2c1Cl
- kobs/[I] (second-order inactivation rate constant) [1]: 9500 M⁻¹ s⁻¹
- second-order inactivation rate constant (kobs/[I]) [2]: 900 M⁻¹ s⁻¹

Compound: COc1oc(=O)c2cc(NC(=O)Oc3ccccc3)ccc2c1Cl
- k obs / 1 [5]: 13000 M⁻¹ s⁻¹
- [I] [3]: 8.8 µM
- second-order inactivation rate constant (kobs/[I]) [2]: 850 M⁻¹ s⁻¹

Compound: COc1oc(=O)c2cc(NC(=O)CC(c3ccccc3)c3ccccc3)ccc2c1Cl
- kobs/[I] (second-order inactivation rate constant) [1]: 130000 M⁻¹ s⁻¹
- second-order inactivation rate constant (kobs/[I]) [2]: 2400 M⁻¹ s⁻¹

Compound: COc1oc(=O)c2cc(NC(=O)CCc3ccccc3)ccc2c1Cl
- kobs/[I] (second-order inactivation rate constant) [1]: 66000 M⁻¹ s⁻¹
- second-order inactivation rate constant (kobs/[I]) [2]: 3100 M⁻¹ s⁻¹

Compound: COc1oc(=O)c2cc(NC(=O)N(CCc3ccccc3)Cc3ccccc3)ccc2c1Cl
- kobs/[I] (second-order inactivation rate constant) [1]: 12000 M⁻¹ s⁻¹
- second-order inactivation rate constant (kobs/[I]) [2]: 17 M⁻¹ s⁻¹

Compound: COc1oc(=O)c2cc(NC(=O)C(CC(C)C)NS(=O)(=O)c3ccc(C)cc3)ccc2c1Cl (centres undefined)
- kobs/[I] (second-order inactivation rate constant) [1]: 54000 M⁻¹ s⁻¹
- second-order inactivation rate constant (kobs/[I]) [2]: 6300 M⁻¹ s⁻¹

Source: ChEMBL document CHEMBL1125411, “Effect of the 7-amino substituent on the inhibitory potency of mechanism-based isocoumarin inhibitors for porcine pancreatic and human neutrophil elastases: a 1.85-A X-ray structure of the complex between porcine pancreatic elastase and 7-[(N-tosylphenylalanyl)amino]-4-chloro-3- methoxyisocoumarin” (J Med Chem, 1992)
